PHOSPHO1 block: PHOSPHO1 (human) inhibition | Q8TCT1 | recombinant PHOSPHO1, absorbance phosphatase assay | inhibition, % at 13.3 µM | 290,000 compounds, 1.1% hits; in the data active = inhibition above about 60%
ASAP1 GAP inh: inhibitors of human ASAP1 ArfGAP activity; inhibition, % at 16.5 µM; 360,000 compounds, 0.19% hits; ASAP1-stimulated ARF1 GTP hydrolysis, GDP FP detection; AID 624377; in the data active = inhibition above about 25%;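 note: 0% = vehicle with enzyme and substrate and 100% = no enzyme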
Calb FLC: C. albicans growth modulation with fluconazole | C. albicans CaCi-2 (fluconazole-resistant clinical isolate) + fluconazole, Alamar Blue growth, 48 h | growth inhibition, % (no concentration beside the values) | 300,000 compounds, 0.57% hits | AID 1979;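 active = growth inhibition above about 58% in most replicates, limit read from the data, passing the limit was not always enough; inconclusive = exactly half the replicates above a set limit; inactive = most replicates below a set limit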;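 note: all wells also contain fluconazole at 8 µg/ml as a sub-toxic cotreatment; 0% = median of DMSO wells and 100% = median of geldanamycin control wells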
ARFGAP1 inhibitor: inhibits rat ARF GTPase activating protein 1; 360,000 compounds, 0.26% hits; Arfgap1-stimulated ARF1 GTP hydrolysis, GDP FP detection; inhibition, % at 16.5 µM;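 active = inhibition above a per-plate limit, mean inhibition of low control wells plus 3 SD, cut at about 25% in these data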;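 note: 0% = DMSO wells with enzyme and 100% = wells lacking Arfgap1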
Target sequence (Q62848 1-136 limits assumed): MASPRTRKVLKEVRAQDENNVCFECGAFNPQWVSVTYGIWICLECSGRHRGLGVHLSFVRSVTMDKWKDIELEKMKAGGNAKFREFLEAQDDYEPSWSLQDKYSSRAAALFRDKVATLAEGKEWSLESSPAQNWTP
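System: truncated rat Arfgap1 GAP domain / Medium: HEPES-based buffer, pH 7.5 / Also added: N-terminally truncated human ARF1-GTP substrate / Incubation: enzyme reaction 120 min at 25 °C after 20 min preincubation / Measured by: FP of antibody-bound GDP Alexa 633 tracer, ex 620/em 688 nm / Replicates: singlicate, each compound tested once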
VIM-2 inhibitor: blocks Pseudomonas aeruginosa VIM-2 metallo-beta-lactamase. purified VIM-2, nitrocefin hydrolysis, epi-absorbance fluorescence. inhibition, % at 5.6 µM. 290,000 compounds, 0.89% hits. AID 1527;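 active = inhibition above the mean of all tested compounds plus 3 SD, cutoff set per screening run, cut at about 7.5% in these data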;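 note: red hydrolysis product quenches plate fluorescence so inhibitors raise well fluorescence; 0% = enzyme with DMSO and 100% = DMSO without enzyme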
IMP-1 inh: inhibitors of Pseudomonas aeruginosa IMP-1 metallo-beta-lactamase. purified IMP-1, nitrocefin hydrolysis, epi-absorbance fluorescence. inhibition, % at 5.6 µM. 290,000 compounds, 0.45% hits;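 active = inhibition above the mean plus 3 SD of all compounds in the same screening run, cut at about 4.5% in these data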;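 note: 0% = IMP-1 with DMSO and 100% = DMSO wells lacking enzyme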
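Assay system: purified IMP-1; Quantity: IMP-1 0.2 nM before substrate addition; Medium: HEPES buffer pH 7.1 with ZnSO4 and Brij 35; Incubation: 15 min enzyme–compound preincubation, then 25 min nitrocefin reaction, 25 °C; Signal: fluorescence quenching readout, ex 480/em 530 nm; Controls: DMSO with and without IMP-1; Repeats: singlicate testing.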
ASAP1 inh confirm: ASAP1 inhibition confirmed; shares compounds with ASAP1 GAP inh; ASAP1-stimulated Arf1 GTPase, GDP fluorescence polarization; inhibition, % at 16.5 µM; 620 compounds, 37% hits;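 active = mean inhibition over triplicates exceeds the hit threshold derived for the earlier primary screening run, cut at about 25% in these data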
ARFGAP1 confirm: rat ARFGAP1 inhibition, confirmed; ARFGAP1-stimulated ARF1 GTP hydrolysis, GDP tracer FP; shares compounds with ARFGAP1 inhibitor; inhibition, % at 16.5 µM; 890 compounds, 30% hits;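 active = average inhibition over triplicates above the hit cutoff set in the earlier primary screen, cut at about 25% in these data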;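 note: 0% = Arfgap1 plus ARF1-GTP with DMSO and 100% = wells lacking Arfgap1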
Target sequence (Q62848 whole entry, looked up): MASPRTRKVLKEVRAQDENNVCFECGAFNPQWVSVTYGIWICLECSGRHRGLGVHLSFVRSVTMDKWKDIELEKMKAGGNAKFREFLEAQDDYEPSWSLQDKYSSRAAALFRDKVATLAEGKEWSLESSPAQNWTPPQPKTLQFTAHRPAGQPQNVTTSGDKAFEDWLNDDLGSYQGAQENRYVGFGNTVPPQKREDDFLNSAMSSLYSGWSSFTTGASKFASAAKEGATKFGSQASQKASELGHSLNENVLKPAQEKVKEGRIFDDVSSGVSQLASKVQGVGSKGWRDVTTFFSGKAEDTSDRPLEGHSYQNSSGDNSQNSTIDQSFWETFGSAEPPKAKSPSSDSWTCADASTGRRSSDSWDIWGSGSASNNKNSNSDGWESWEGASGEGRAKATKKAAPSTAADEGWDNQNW
Active calls of the source: *; u = inconclusive; x = not tested or not shown. A selection: hits, their analogues and other compounds. The true share with any hit is near 2.6%.

SMILES	PHOSPHO1 block	ASAP1 GAP inh	Calb FLC	ARFGAP1 inhibitor	VIM-2 inhibitor	IMP-1 inh	ASAP1 inh confirm	ARFGAP1 confirm
CC1(C(=O)NCc2cccs2)Cc2c(-c3cccc(C(F)(F)F)c3)ccnc2O1 (configuration not stated)	x	7.0	x	3.2	x	x	x	x
O=C(NC1(O)C(=O)c2ccccc2C1=O)c1ccccc1	1.2	53.0*	-3.7	36.6*	-2.5	-0.5	21.0	2.6
CC(=O)c1ccc(NC2=C(N3CCOCC3)C(=O)c3ccccc3C2=O)cc1	30.7	26.8*	14.8	25.3*	3.0	-0.8	13.1	1.4
CCN(CC)CCOC(=O)c1ccc(N/C=C(/C#N)c2nc(-c3ccc(OC)c(OC)c3)cs2)cc1	51.2	71.0*	14.8	114.6*	2.8	1.7	184.0*	195.9*
COc1cc2c3nnc(-c4ccc(F)cc4)c-3cn(Cc3ccccc3F)c2cc1OC	10.4	57.9*	x	151.7*	-3.4	-1.8	83.0*	171.5*
CCOC(=O)C1=C[C@@H](C(C)(C)C)N(S(=O)(=O)c2ccc(C)cc2)[C@H]1c1ccc(C)cc1	x	-5.3	x	3.7	x	x	x	x
COCCNC(=O)c1cc2nc(-c3ccccc3)cc(C)n2n1	47.1	5.3	3.1	-5.9	-0.9	-3.2	x	x
CCn1c(=O)cc(SCC(=O)N2CCOCC2)c2ccccc21	-0.5	-11.2	45.1	8.4	-1.5	-1.9	x	x
C[C@@H](NC(=O)[C@@H]1CCCN1C(=O)OC(C)(C)C)c1ccccc1	x	8.8	x	1.3	x	x	x	x
CC1=C(C(=O)N(C(C)C)C(C)C)CC(CC(=O)NCCCCc2ccccc2)C(=O)N1CCCN1CCCC1=O (configuration not stated)	x	-2.3	x	4.9	x	x	x	x
COC(=O)c1ccc(NC(=O)c2ccc(NC(=O)c3ccco3)cc2)cc1	4.5	25.7*	-8.5	38.9*	2.0	4.7*	37.9*	52.1*
CCCCN(CCCC)CCCNC(=O)Cn1cc(C)c(=O)[nH]c1=O	x	0.4	x	4.2	x	x	x	x
COc1ccc(C(=O)NNC2=C(C(=O)C(F)(F)F)CCC2)cc1	5.5	-11.7	-0.1	1.7	-3.0	-3.3	x	x
COc1ccc(-c2cc(-c3ccc(OC)c(OC)c3)n[nH]2)c(O)c1	11.3	38.0*	u	30.8*	-3.2	-2.6	34.1*	36.9*
CCN1/C(=C\C=C2\C(=O)N(C)C(=S)N2C)Sc2ccccc21	-18.3	-14.0	-2.6	-1.9	-1.3	-2.5	x	x
CC(=O)CC(=O)O[C@@H]1C=C[C@H](NC(=O)OC(C)(C)C)C1	x	2.2	x	2.1	x	x	x	x
c1ccc(-c2cc(-c3nn4c(-c5ccco5)nnc4s3)c3ccccc3n2)cc1	27.0	x	-2.7	x	2.1	-1.8	x	x
COc1ccc(C(=O)Nc2ccc3nc(N4CCN(C)CC4)cc(C)c3c2)c(OC)c1	29.9	37.2*	0.9	50.3*	0.5	-1.1	66.0*	71.4*
O=C(Nc1ccn(CCCN2CCN(Cc3ccc(F)cc3)CC2)c(=O)n1)OCc1ccccc1	x	-1.0	x	8.4	x	x	x	x
CCCc1cn(CC(C)n2c(=O)c3ccccc3n2Cc2cc(C(C)C)no2)nn1 (configuration not stated)	x	-8.7	x	-3.7	x	x	x	x
CC(=O)c1cccc(-c2ccc3c(=O)[nH]c(Nc4ccccc4)cc3c2)c1	x	53.3*	3.6	29.9*	x	x	39.4*	25.7*
COc1ccc([N+](=O)[O-])cc1NC(=O)c1ccc(-n2nc(C)cc2C)cc1	42.6	25.6*	9.4	34.9*	1.6	-1.5	39.1*	71.2*
Cc1ccc(OCc2ccc(C(=O)Nc3ccc(C(N)=O)cc3)o2)c([N+](=O)[O-])c1	7.6	59.9*	8.0	85.7*	-1.1	1.1	87.7*	115.6*
O=C(CSc1ccccc1)Nc1ccc(-c2nc3ccccc3[nH]2)cc1	-8.9	57.2*	-12.3	45.0*	-1.2	1.1	57.0*	59.4*
COc1ccccc1/C=N\Nc1cn[nH]c(=O)c1Cl	-12.6	25.7*	15.7	27.5*	-3.9	-2.2	19.5	14.8
SMILES	PHOSPHO1 block	ASAP1 GAP inh	Calb FLC	ARFGAP1 inhibitor	VIM-2 inhibitor	IMP-1 inh	ASAP1 inh confirm	ARFGAP1 confirm
COC(=O)Cn1cc(/C=N/NC(=O)COc2cccc3cccnc23)c2ccccc21	-8.5	35.5*	-3.8	29.4*	7.5	3.4	34.2*	30.9*
O=C(/C=C(\Nc1cccc(Cl)c1)c1ccccc1)c1ccccc1	x	-5.1	x	1.4	x	x	x	x
C=CCNc1nc(NCCCN2CCCC2=O)c2sc(-c3ccccc3)cc2n1	x	37.7*	x	60.0*	x	x	13.7	20.1
O=c1[nH]c(Nc2ccccc2)cc2ccccc12	27.0	24.9*	16.9	32.9*	-2.6	-2.7	12.6	-0.8
Cc1cc2oc3cc(NCCC4CCCN4C)ccc3c(=O)c2cc1C (configuration not stated)	x	27.6*	5.6	30.8*	x	x	37.8*	30.3*
O=C(Nc1ccc2c(c1)OCCO2)C(c1ccccc1)n1c(=O)c(-c2ccco2)nc2ccccc21 (configuration not stated)	x	-1.6	x	9.4	x	x	x	x
CCn1c(/C=C/N(C(C)=O)c2ccccc2)[n+](CC)c2ccc(Cl)cc21	-13.4	6.3	-4.2	8.1	-2.5	-1.7	x	x
C=CCOC(=O)C1=C[C@H](c2csc3ccccc23)C[C@H](OCCCCO)O1	x	7.7	24.4	10.8	x	x	x	x
CNc1nnc(-c2ccc(C)cc2)c2ccccc12	16.8	4.9	-31.1	-2.8	3.0	-2.6	x	x
C=CCN(CC=C)CCCOc1ccc(C)cc1OC	29.9	51.2*	-28.3	46.5*	-0.8	-0.1	0.5	-7.1
Clc1cccc(-c2nnc(SC/C=C/c3ccccc3)n2Cc2ccco2)c1	21.4	x	5.5	x	-0.7	-3.0	x	x
O=C(N/N=C/c1cc(Cl)ccc1O)c1ccc(Br)cc1	-4.6	51.7*	x	64.7*	-3.0	-2.9	75.8*	99.2*
CCN(CC)CCOC(=O)c1ccc(NC(=O)c2cn(-c3ccccc3)nc2-c2cccs2)cc1	-55.0	40.0*	x	24.7*	-3.3	-2.9	44.3*	60.6*
Cc1[nH]nc2c1C(c1ccccc1)N(c1ccccc1)C2=O (configuration not stated)	x	6.8	x	-0.4	x	x	x	x
Clc1cccc(Cl)c1CON/C=N/c1ncnc2sccc12	17.6	93.2*	0.5	85.6*	0.8	-0.7	66.7*	66.0*
COc1cc2c(cc1OC)C(=NO)CCCC2	x	-4.3	x	6.5	x	x	x	x
